{"data": "Assay results from different studies", "note": "pEC50, pIC50: −log10 of the molar value."}
{"SMILES": "CC(=O)NC[C@H]1CN(c2ccc(N3CCOCC3)c(F)c2)C(=O)O1", "tested on": "Enterococcus", "test": "microbial growth, broth dilution", "test system": "VRE", "endpoint": "MIC", "result": "2 µg/mL"}
{"SMILES": "CC[C@H](C)C[C@H](C)CCCCCCCCC(=O)N[C@H]1C[C@@H](O)[C@@H](NCCN)NC(=O)[C@@H]2[C@@H](O)CCN2C(=O)[C@H]([C@H](O)CCN)NC(=O)[C@H]([C@H](O)[C@@H](O)c2ccc(O)cc2)NC(=O)[C@@H]2C[C@@H](O)CN2C(=O)[C@H]([C@@H](C)O)NC1=O", "tested on": "Pichia kudriavzevii", "test": "microbial growth, broth dilution", "test system": "ATCC14243", "conditions": "48 h", "endpoint": "MIC", "result": "4 µg/mL"}
{"SMILES": "N.N.[Cl][Pt][Cl]", "tested on": "SU-DHL-8", "test": "cell growth or viability, ATP luminescence", "conditions": "72 h", "endpoint": "pIC50", "result": 6.03}
{"SMILES": "Nc1ccn([C@@H]2O[C@H](CO)[C@@H](O)C2(F)F)c(=O)n1", "tested on": "Influenza A virus", "test": "viral replication, inhibitor, ELISA", "test system": "MDCK, H1N1", "conditions": "24 h", "endpoint": "pIC50", "result": 6.19}
{"SMILES": "N=C(CC(O)c1cc2c(F)cc(F)cc2c2cc(C(F)(F)F)ccc12)Nc1ccc(F)c(F)c1 (stereo not shown)", "tested on": "Plasmodium knowlesi", "test": "parasite growth, SYBR Green", "endpoint": "pIC50", "result": 8.62}
{"SMILES": "O=c1[nH]c(=O)n([C@H]2C[C@H](O)[C@@H](CO)O2)cc1F", "tested on": "Influenza A virus", "test": "viral replication, inhibitor, ELISA", "test system": "MDCK, H1N1", "conditions": "24 h", "endpoint": "pIC50", "result": 4.52}
{"SMILES": "NC(=O)c1nc(F)c[nH]c1=O", "tested on": "Influenza A virus", "test": "viral replication, inhibitor", "test system": "MDCK, H1N1 WSN", "endpoint": "pEC50", "result": 5.80}
{"SMILES": "Nc1ncn([C@@H]2O[C@H](CO)[C@@H](O)[C@H]2O)c(=O)n1", "tested on": "Influenza A virus", "test": "viral replication, inhibitor, ELISA", "test system": "MDCK, H1N1", "conditions": "24 h", "endpoint": "pIC50", "result": 5.47}
{"SMILES": "O=c1c2ccccc2[se]n1-c1ccccc1", "tested on": "Enterovirus A", "test": "viral replication", "test system": "Vero, EV71", "conditions": "48 h", "endpoint": "pIC50", "result": 5.15}
{"SMILES": "N=C(CC(O)c1cc2c(F)cc(F)cc2c2cc(C(F)(F)F)ccc12)Nc1ccc(Br)cc1 (stereo not shown)", "tested on": "Plasmodium knowlesi", "test": "parasite growth, SYBR Green", "endpoint": "pIC50", "result": 8.48}
{"SMILES": "COC(=O)OCOc1c2n(ccc1=O)N([C@@H]1c3ccccc3SCc3c1ccc(F)c3F)[C@@H]1COCCN1C2=O", "tested on": "Influenza A virus", "test": "viral replication, inhibitor", "test system": "H1N1 PR/8", "endpoint": "pEC50", "result": 8.12}
{"SMILES": "C[C@@H]1C[C@@H]([C@H](O)CC2CC(=O)NC(=O)C2)C(=O)[C@@H](C)C1", "tested on": "Fusarium solani", "test": "microbial growth, broth dilution", "endpoint": "MIC", "result": "12 µg/mL"}
{"SMILES": "O=C1c2ccccc2-c2c3c(cc4ccnc1c24)OCO3", "tested on": "HuCC-A1", "test": "cell growth or viability, MTT", "conditions": "75 h", "endpoint": "pIC50", "result": 5.00}
